Measured values taken from ChEMBL document CHEMBL1275461, “Early bactericidal activity and pharmacokinetics of the diarylquinoline TMC207 in treatment of pulmonary tuberculosis” (Antimicrob Agents Chemother, 2008).
≈ marks a conversion by molar mass, not a printed value.

Key:
[1] = Drug uptake in pulmonary tuberculosis patient at 400 mg/kg, po once daily for 7 days by liquid chromatography-MS/MS analysis; format: ADME, organism-based; parameters: dose 400 mg/kg, route oral; details: human, in vivo, read-out: Drug uptake
Outline: (§1)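 Treatment-naïve smear-positive pulmonary TB patients, hospitalized; 7-day oral once-daily monotherapy, directly observed, within 30 min after breakfast. Heparinized plasma taken predose and 1, 2, 3, 4, 5, 6, 8, 12 and 24 h postdose on day 7, plus predose on days 5 and 6. Parent drug and N-monodesmethyl metabolite measured by validated LC-MS/MS. Noncompartmental parameters; AUC0-24 by linear trapezoidal rule.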

[2] = Cmax in pulmonary tuberculosis patient at 25 mg/kg, po once daily for 7 days by liquid chromatography-MS/MS analysis; format: ADME, organism-based; parameters: dose 25 mg/kg, route oral; details: human, in vivo; outline: as §1
[3] = Cmax in pulmonary tuberculosis patient at 100 […], po once daily for 7 days by liquid chromatography-MS/MS analysis; format: ADME, organism-based; parameters: dose 100 mg/kg, route oral; details: human, in vivo; outline: as §1
[4] = Cmax in pulmonary tuberculosis patient at 400 mg/kg, po once daily for 7 days by liquid chromatography-MS/MS analysis; format: ADME, organism-based; parameters: dose 400 mg/kg, route oral; details: human, in vivo; outline: as §1
[5] = Tmax in pulmonary tuberculosis patient at 25 mg/kg, po once daily for 7 days by liquid chromatography-MS/MS analysis; format: ADME, organism-based; parameters: dose 25 mg/kg, route oral; details: human, in vivo; outline: as §1
[6] = Tmax in pulmonary tuberculosis patient at 100 […], po once daily for 7 days by liquid chromatography-MS/MS analysis; format: ADME, organism-based; parameters: dose 100 mg/kg, route oral; details: human, in vivo; outline: as §1
[7] = Tmax in pulmonary tuberculosis patient at 400 mg/kg, po once daily for 7 days by liquid chromatography-MS/MS analysis; format: ADME, organism-based; parameters: dose 400 mg/kg, route oral; details: human, in vivo; outline: as §1
[8] = AUC (0 to 24 hrs) in pulmonary tuberculosis patient at 25 mg/kg, po once daily for 7 days by liquid chromatography-MS/MS analysis; format: ADME, organism-based; parameters: time < 24 hr, dose 25 mg/kg, route oral; details: human, plasma
Outline: (§2)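 Treatment-naïve, sputum smear-positive patients, hospitalized, took the drug orally once daily under direct observation within 30 min after breakfast. On day 7, heparinized plasma was drawn predose and at 1, 2, 3, 4, 5, 6, 8, 12 and 24 h for parent drug and M2 metabolite. Levels were measured by validated LC-MS/MS, and AUC0-24 was calculated noncompartmentally by the linear trapezoidal rule.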

[9] = AUC (0 to 24 hrs) in pulmonary tuberculosis patient at 100 […], po once daily for 7 days by liquid chromatography-MS/MS analysis; format: ADME, organism-based; parameters: time < 24 hr, dose 100 mg/kg, route oral; details: human, plasma; outline: as §2
[10] = AUC (0 to 24 hrs) in pulmonary tuberculosis patient at 400 mg/kg, po once daily for 7 days by liquid chromatography-MS/MS analysis; format: ADME, organism-based; parameters: time < 24 hr, dose 400 mg/kg, route oral; details: human, plasma; outline: as §2
Homo sapiens [11] = assay: Steady-state plasma concentration in pulmonary tuberculosis patient at 25 mg/kg, po once daily for 7 days by liquid chromatography-MS/MS analysis; format: ADME, organism-based; parameters: dose 25 mg/kg, route oral; details: in vivo, 168 h; outline: as §1
Homo sapiens [12] = assay: Steady-state plasma concentration in pulmonary tuberculosis patient at 100 […], po once daily for 7 days by liquid chromatography-MS/MS analysis; format: ADME, organism-based; parameters: dose 100 mg/kg, route oral; details: in vivo, 168 h; outline: as §1
Homo sapiens [13] = assay: Steady-state plasma concentration in pulmonary tuberculosis patient at 400 mg/kg, po once daily for 7 days by liquid chromatography-MS/MS analysis; format: ADME, organism-based; parameters: dose 400 mg/kg, route oral; details: in vivo, 168 h; outline: as §1
Homo sapiens [14] = assay: Toxicity in pulmonary tuberculosis patient assessed as hemoptysis at 100 […], po once daily; format: organism-based; parameters: dose 100 mg/kg, route oral; details: in vivo
Homo sapiens [15] = assay: Toxicity in pulmonary tuberculosis patient assessed as hemoptysis at 400 mg/kg, po once daily; format: organism-based; parameters: dose 400 mg/kg, route oral; details: in vivo
Homo sapiens [16] = assay: Toxicity in pulmonary tuberculosis patient assessed as rash at 100 […], po once daily; format: organism-based; parameters: dose 100 mg/kg, route oral; details: in vivo
Homo sapiens [17] = assay: Toxicity in pulmonary tuberculosis patient assessed as diarrhea at 400 mg/kg, po once daily; format: organism-based; parameters: dose 400 mg/kg, route oral; details: in vivo
Homo sapiens [18] = assay: Toxicity in pulmonary tuberculosis patient assessed as somnolence at 400 mg/kg, po once daily for 7 days; format: organism-based; parameters: dose 400 mg/kg, route oral; details: in vivo, 168 h
Homo sapiens [19] = assay: Cardiotoxicity in pulmonary tuberculosis patient assessed as increase in QT interval at 100 […], po once daily for 7 days; format: toxicity, organism-based; parameters: dose 100 mg/kg, route oral; details: in vivo, 168 h
Homo sapiens [20] = assay: Cardiotoxicity in pulmonary tuberculosis patient assessed as increase in QT interval at 400 mg/kg, po once daily for 7 days; format: toxicity, organism-based; parameters: dose 400 mg/kg, route oral; details: in vivo, 168 h
[21] = tested on: Mycobacterium tuberculosis; assay: Antimicrobial activity against drug-sensitive Mycobacterium tuberculosis; format: functional
[22] = tested on: Mycobacterium tuberculosis; assay: Bactericidal activity against Mycobacterium tuberculosis in pulmonary tuberculosis patient assessed as reduction in sputum bacterial count at 25 […], po once daily measured after 1 day; format: functional
Outline: (§3)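 Hospitalized treatment-naïve smear-positive patients took oral doses once daily, observed, after breakfast. Sputum was pooled over 16 h overnight at baseline, after each of the 7 dosing days, and on the night after the first standard-therapy dose. Sputum was stirred, digested with dithiothreitol for 20 min at room temperature, and diluted 10-fold. Dilutions were plated in quadruplicate on selective 7H11 agar and counted after 3-4 weeks at 37°C at 20-200 colonies. The read-out was change in log10 CFU/ml from baseline, with a count of 0 set to log 0.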

[23] = tested on: Mycobacterium tuberculosis; assay: Bactericidal activity against Mycobacterium tuberculosis in pulmonary tuberculosis patient assessed as reduction in sputum bacterial count at 25 […], po once daily measured after 2 days; format: functional; outline: as §3
[24] = tested on: Mycobacterium tuberculosis; assay: Bactericidal activity against Mycobacterium tuberculosis in pulmonary tuberculosis patient assessed as reduction in sputum bacterial count at 25 […], po once daily measured after 3 days; format: functional; outline: as §3
[25] = tested on: Mycobacterium tuberculosis; assay: Bactericidal activity against Mycobacterium tuberculosis in pulmonary tuberculosis patient assessed as reduction in sputum bacterial count at 25 […], po once daily measured after 4 days; format: functional; outline: as §3
[26] = tested on: Mycobacterium tuberculosis; assay: Bactericidal activity against Mycobacterium tuberculosis in pulmonary tuberculosis patient assessed as reduction in sputum bacterial count at 25 mg/kg, po once daily measured after 5 days; format: functional; outline: as §3
[27] = tested on: Mycobacterium tuberculosis; assay: Bactericidal activity against Mycobacterium tuberculosis in pulmonary tuberculosis patient assessed as reduction in sputum bacterial count at 25 mg/kg, po once daily measured after 6 days; format: functional; outline: as §3
[28] = tested on: Mycobacterium tuberculosis; assay: Bactericidal activity against Mycobacterium tuberculosis in pulmonary tuberculosis patient assessed as reduction in sputum bacterial count at 25 mg/kg, po once daily measured after 7 days; format: functional; outline: as §3
[29] = tested on: Mycobacterium tuberculosis; assay: Bactericidal activity against Mycobacterium tuberculosis in pulmonary tuberculosis patient assessed as reduction in sputum bacterial count at 100 […], po once daily measured after 1 day; format: functional; outline: as §3
[30] = tested on: Mycobacterium tuberculosis; assay: Bactericidal activity against Mycobacterium tuberculosis in pulmonary tuberculosis patient assessed as reduction in sputum bacterial count at 100 […], po once daily measured after 2 days; format: functional; outline: as §3
[31] = tested on: Mycobacterium tuberculosis; assay: Bactericidal activity against Mycobacterium tuberculosis in pulmonary tuberculosis patient assessed as reduction in sputum bacterial count at 100 […], po once daily measured after 3 days; format: functional; outline: as §3
[32] = tested on: Mycobacterium tuberculosis; assay: Bactericidal activity against Mycobacterium tuberculosis in pulmonary tuberculosis patient assessed as reduction in sputum bacterial count at 100 […], po once daily measured after 4 days; format: functional; outline: as §3
[33] = tested on: Mycobacterium tuberculosis; assay: Bactericidal activity against Mycobacterium tuberculosis in pulmonary tuberculosis patient assessed as reduction in sputum bacterial count at 100 […], po once daily measured after 5 days; format: functional; outline: as §3
[34] = tested on: Mycobacterium tuberculosis; assay: Bactericidal activity against Mycobacterium tuberculosis in pulmonary tuberculosis patient assessed as reduction in sputum bacterial count at 100 […], po once daily measured after 6 days; format: functional; outline: as §3
[35] = tested on: Mycobacterium tuberculosis; assay: Bactericidal activity against Mycobacterium tuberculosis in pulmonary tuberculosis patient assessed as reduction in sputum bacterial count at 100 […], po once daily measured after 7 days; format: functional; outline: as §3
[36] = tested on: Mycobacterium tuberculosis; assay: Bactericidal activity against Mycobacterium tuberculosis in pulmonary tuberculosis patient assessed as reduction in sputum bacterial count at 400 […], po once daily measured after 1 day; format: functional; outline: as §3
[37] = tested on: Mycobacterium tuberculosis; assay: Bactericidal activity against Mycobacterium tuberculosis in pulmonary tuberculosis patient assessed as reduction in sputum bacterial count at 400 mg/kg, po once daily measured after 2 days; format: functional; outline: as §3
[38] = tested on: Mycobacterium tuberculosis; assay: Bactericidal activity against Mycobacterium tuberculosis in pulmonary tuberculosis patient assessed as reduction in sputum bacterial count at 400 mg/kg, po once daily measured after 3 days; format: functional; outline: as §3
[39] = tested on: Mycobacterium tuberculosis; assay: Bactericidal activity against Mycobacterium tuberculosis in pulmonary tuberculosis patient assessed as reduction in sputum bacterial count at 400 mg/kg, po once daily measured after 4 days; format: functional; outline: as §3
[40] = tested on: Mycobacterium tuberculosis; assay: Bactericidal activity against Mycobacterium tuberculosis in pulmonary tuberculosis patient assessed as reduction in sputum bacterial count at 400 mg/kg, po once daily measured after 5 days; format: functional; outline: as §3
[41] = tested on: Mycobacterium tuberculosis; assay: Bactericidal activity against Mycobacterium tuberculosis in pulmonary tuberculosis patient assessed as reduction in sputum bacterial count at 400 mg/kg, po once daily measured after 6 days; format: functional; outline: as §3
[42] = tested on: Mycobacterium tuberculosis; assay: Bactericidal activity against Mycobacterium tuberculosis in pulmonary tuberculosis patient assessed as reduction in sputum bacterial count at 400 mg/kg, po once daily measured after 7 days; format: functional; outline: as §3
[43] = tested on: Mycobacterium tuberculosis; assay: Bactericidal activity against Mycobacterium tuberculosis in pulmonary tuberculosis patient assessed as reduction in sputum bacterial count at 25 mg/kg, po once daily measured on day 8 after starting standard TB therapy; format: functional; outline: as §3
[44] = tested on: Mycobacterium tuberculosis; assay: Bactericidal activity against Mycobacterium tuberculosis in pulmonary tuberculosis patient assessed as reduction in sputum bacterial count at 100 […], po once daily measured on day 8 after starting standard TB therapy; format: functional; outline: as §3
[45] = tested on: Mycobacterium tuberculosis; assay: Bactericidal activity against Mycobacterium tuberculosis in pulmonary tuberculosis patient assessed as reduction in sputum bacterial count at 400 mg/kg, po once daily measured on day 8 after starting standard TB therapy; format: functional; outline: as §3
[46] = Drug uptake in pulmonary tuberculosis patient at 25 mg/kg, po once daily for 7 days by liquid chromatography-MS/MS analysis; format: ADME, organism-based; parameters: dose 25 mg/kg, route oral; details: human, in vivo, read-out: Drug uptake; outline: as §1
[47] = Drug uptake in pulmonary tuberculosis patient at 100 […], po once daily for 7 days by liquid chromatography-MS/MS analysis; format: ADME, organism-based; parameters: dose 100 mg/kg, route oral; details: human, in vivo, read-out: Drug uptake; outline: as §1

What does the source list for COc1nc2ccc(Br)cc2cc1[C@@H](c1ccccc1)[C@@](O)(CCN(C)C)c1cccc2ccccc12 [BEDAQUILINE]?
concentration at 168 h [1]: 1530 ng/mL; Cmax [2]: 319 ng/mL; Cmax [3]: 1210 ng/mL; Cmax [4]: 5500 ng/mL; Tmax [5]: 3.93 h; Tmax [6]: 4 h; Tmax [7]: 4 h; AUC at 24 h [8]: 3970 ng·h/mL; AUC at 24 h [9]: 16000 ng·h/mL; AUC at 24 h [10]: 64800 ng·h/mL; Css (Homo sapiens [11]): 165.5 ng/mL; Css (Homo sapiens [12]): 667.7 ng/mL; Css (Homo sapiens [13]): 2696 ng/mL; Activity (Homo sapiens [14]): 6.3%; Activity (Homo sapiens [15]): 21.4%; Activity (Homo sapiens [16]): 7%; Activity (Homo sapiens [17]): 7%; Activity (Homo sapiens [18]): 7%; Time (Homo sapiens [19]): 7.1 ms; Time (Homo sapiens [20]): 18.8 ms; MIC [21]: 0.03 µg/mL (≈ 0.054 µM); log10CFU/ml [22]: -0.06; log10CFU/ml [23]: 0.02; log10CFU/ml [24]: -0.04; log10CFU/ml [25]: -0.22; log10CFU/ml [26]: -0.09; log10CFU/ml [27]: -0.06; log10CFU/ml [28]: -0.04; log10CFU/ml [29]: -0.11; log10CFU/ml [30]: -0.2; log10CFU/ml [31]: -0.37; log10CFU/ml [32]: -0.24; log10CFU/ml [33]: -0.13; log10CFU/ml [34]: -0.09; log10CFU/ml [35]: -0.26; log10CFU/ml [36]: -0.07; log10CFU/ml [37]: 0.04; log10CFU/ml [38]: -0.31; log10CFU/ml [39]: -0.22; log10CFU/ml [40]: -0.45; log10CFU/ml [41]: -0.46; log10CFU/ml [42]: -0.77; log10CFU/ml [43]: -0.46; log10CFU/ml [44]: -0.71; log10CFU/ml [45]: -1.14; concentration at 168 h [46]: 104 ng/mL; concentration at 168 h [47]: 391 ng/mL
